# According to the EternaBench riboswitch data:
# Tested on: MS2 coat protein
# Test: apparent Kd, MS2 coat protein; higher = weaker binding; RNA-MaP array; FMN 200 µM where present
# Outline: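 Each design was made on Illumina sequencing-chip clusters by stalled E. coli RNA polymerase and titrated with SNAP-549-labelled MS2 coat protein from 0.7 or 1.5 nM, doubling to 3 µM, in the absence and then the presence of constant ligand. The buffer was 100 mM Tris-HCl pH 7.5, 80 mM KCl, 4 mM MgCl2, BSA, DTT, yeast tRNA and Tween-20. The apparent Kd is the median of filtered per-cluster fits of binding curves, with green signal normalised to red-channel RNA signal and control-cluster median Fmax.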
# [1] = designed as: OFF switch for flavin mononucleotide, no ligand
# [2] = ligand present: flavin mononucleotide, designed as: OFF switch for flavin mononucleotide
# [3] = designed as: ON switch for flavin mononucleotide, no ligand
# [4] = ligand present: flavin mononucleotide, designed as: ON switch for flavin mononucleotide
Sequence,apparent Kd [1] [µM],apparent Kd [2] [µM],apparent Kd [3] [µM],apparent Kd [4] [µM]
GAAAACGGAGAGGAUAUUUGAGAUCAAAGCUCCAAAGAAGGCUCCACAUGAGGAUCACCCAUGUGGUCUUCAAA,0.0135,0.111,,
UUAUGUUUUGUAGGAUAUCAUUAGAUUUGUAUUUUAAUUGUAAUUUAGAUAUGAGAAGGACAUUUACAUGAGGAUCACCCAUGU,0.0147,0.0107,,
AGCUACGUUUCGUAGCAGCUAGGUGAGGAUAUUCAAUUGUUCACAUGAGGAUCACCCAUGUAUGUGAAGAAGGCGCCUAGAAAG,,,0.00716,0.00534
AAAGAUCCUCAGAAGGGCUCGUCCUAUAAGAUAGCAGGAUAUGAGGAGAUUGCCAAACAUGAGGAUCACCCAUGUAGUUGGAGU,,,0.0835,0.0148
ACCUUACAUGAGGAUCACCCAUGUUAGGAUAUCUCGCUUUCGCUGUCACAGCGCAAGCAGAGAAGGGACACGGG,0.0339,0.0645,,
AGCUGUGGCCGAGGAUAUCUAAAUUCUCAAAACGAAAUAUAAUCGAACAUGAGGAUCACCCAUGUAGAGAAGGCGGUCUCAGCA,0.039,0.298,,
CAGCGAAAGCUGAAUCUGUAGAGAGAGGAUAUACAAGAAUAAGUCCAUACAUGAGGAUCACCCAUGUAGAAGGCUCUCUACAGU,0.00728,0.0254,,
AAGCGCUACAUGAGGAUCACCCAUGUUCCGAGGCAGAUUUCACAGGAUAUCCCAAUUGGCCCAAGGGAGAAGGGUGAUGGCCAA,,,0.0791,0.0236
GUAGCUAUCGGAGGAUAUUCAUACCGGAAACGGACAUGAGGAUCACCCAUGUGGCGAAAGCCGUGGGAGAAGGCCGAUAGCUAC,,,0.875,0.043
GAAAACAGAGGAUAUACAUGAUUAUGACGAAAGUCAUAAAAACAUGAGGAUCACCCAUGUAGAAGGCUGAAGAA,0.185,0.201,,
UUUGGGCCCUCAUCCCUCGACACAUGAGGAUCACCCAUGUGCAGAAGGUGGAGACCCGAGGUCGCCAAGGAUAUGCAAUGGGAC,0.0158,0.0102,,
GUGUACAGAGGAUAUACAUGAGCAUGGAAACAUGCAUCCUCACAUGAGGAUCACCCAUGUAGAAGGCUGUACAC,0.0266,0.0316,,
CUGUUCCGUGUAGGAUAUGCAUAUUCCCAUUAUGCAGAAGGACAUGAGGAUCACCCAUGUAUGUUAUUAUCAUGUGUUACAUGC,0.0444,0.453,,
AAAACACAUGAGGAUCACCCAUGUAUCUGGACCAUAGGAUAUCCGCGCCCACUAGGGUGUGGAGAAGGGUGAGCCC,,,0.204,0.245
AUGAAAGUAACACAGGAUAUCGAGGAUACAACAUGAGGAUCACCCAUGUACAUACGAACGUAUAACGAGAAGGGUGGAUGAUCUUC,,,0.244,0.639
UGAAAGUGAGGAUAUGGUGAGUAGUGCCUGAGCGCUGCUCACCAGAAGGCACAUGAGGAUCACCCAUGUAAAUG,0.0534,0.17,,
AGGUAACAUGAGGAUCACCCAUGUCAGGAUAUCAUGAAGAUUAGAUUAGAGGAGAGGUUGAGAAGGGACUAUAU,0.0556,0.0495,,
AUCGGUCCGUAGAAGGGUGACAUGAGGAUCACCCAUGUGCCGUGUGCAUUUAUGCAUCCACGGCCACAGGAUAUACGGAGUUGA,,,0.0349,0.0254
GGACGGUUAGUGAGGAUAUGCUCUACCUCGGUAGAGCAGAAGGCACAUGAGGAUCACCCAUGUGAAAACUGUUC,0.0166,0.0212,,
CGAUAACAUAGUUAUCCGUAGCGGACAUGAGGAUCACCCAUGUAGGAUAUGUUACUCAACGAGUAACAGAAGGACAUGAGUCUU,0.0181,0.114,,
AUUUUGUGAGGAUAUGUGGCUUCGAUCGUGAGAUCGAGGCUACAGAAGGCACAUGAGGAUCACCCAUGUUCCUA,0.0206,0.206,,
AAAAACGUAGGAUAUACAUGAAAAAAAAAAAAAAAAAAAAGACAUGAGGAUCACCCAUGUAGAAGGGCGAAAAA,0.115,0.104,,
ACGAUUCACUCAGGAUAUGUAUCACCUCGUUACCAACAUGAGGAUCACCCAUGUCCGUGGCUCGGACAGAAGGGAGAAGAAUCG,,,0.733,0.22
